# Assays:
# [1] = biological target: T1, Kappa-type opioid receptor (Homo sapiens, UniProt P41145); test: Agonist activity at human KOPR expressed in CHO cells assessed as enhancement of [35S]GTPgammaS binding at 10 uM relative to U50488; type: functional, cell-based
# [2] = biological target: Delta-type opioid receptor (Mus musculus, UniProt P32300); test: Binding affinity to mouse DOPR expressed in CHO cells; type: cell-based
# Outline: (§1)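 Competitive displacement of [3H]diprenorphine from membranes of CHO cells stably transfected with rat MOPR or mouse DOPR. Buffer: 50 mM Tris-HCl, pH 7.4, with 1 mM EGTA. Ki values were derived from inhibition curves. Each value is the mean of at least three independent experiments run in duplicate.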
# Mu-type opioid receptor = Mu-type opioid receptor (Rattus norvegicus, UniProt P33535); test: Binding affinity to rat MOPR expressed in CHO cells; type: cell-based; outline: as §1
# Sequence of Mu-type opioid receptor (P33535 whole entry): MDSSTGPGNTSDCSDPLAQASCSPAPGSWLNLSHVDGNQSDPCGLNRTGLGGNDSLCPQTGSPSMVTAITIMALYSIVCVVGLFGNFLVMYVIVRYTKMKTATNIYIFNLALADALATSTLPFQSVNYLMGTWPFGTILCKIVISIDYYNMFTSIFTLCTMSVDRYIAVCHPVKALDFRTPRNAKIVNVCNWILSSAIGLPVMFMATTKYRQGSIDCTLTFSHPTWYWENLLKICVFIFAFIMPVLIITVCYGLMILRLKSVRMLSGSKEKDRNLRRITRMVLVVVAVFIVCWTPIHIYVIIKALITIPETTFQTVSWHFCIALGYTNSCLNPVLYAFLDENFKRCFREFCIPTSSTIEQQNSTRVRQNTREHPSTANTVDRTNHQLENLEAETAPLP
# [3] = biological target: T1, Kappa-type opioid receptor; test: Displacement of [3H]diprenorphine from human KOPR expressed in CHO cells; type: cell-based
# [4] = biological target: T1, Kappa-type opioid receptor; test: Agonist activity at human KOPR expressed in CHO cells assessed as enhancement of [35S]GTPgammaS binding; type: functional, cell-based
# T1 sequence (P41145 whole entry): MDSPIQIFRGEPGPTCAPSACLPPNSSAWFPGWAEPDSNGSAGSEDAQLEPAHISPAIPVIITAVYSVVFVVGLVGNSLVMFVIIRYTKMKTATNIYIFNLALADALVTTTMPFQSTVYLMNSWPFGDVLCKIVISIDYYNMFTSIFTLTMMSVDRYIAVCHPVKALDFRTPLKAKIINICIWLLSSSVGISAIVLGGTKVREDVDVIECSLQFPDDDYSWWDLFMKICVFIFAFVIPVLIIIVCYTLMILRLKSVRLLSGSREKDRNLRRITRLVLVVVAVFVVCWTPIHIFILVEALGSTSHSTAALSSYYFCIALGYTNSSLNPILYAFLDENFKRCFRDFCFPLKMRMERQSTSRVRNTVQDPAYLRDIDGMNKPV
# Sequence of Delta-type opioid receptor (P32300 whole entry): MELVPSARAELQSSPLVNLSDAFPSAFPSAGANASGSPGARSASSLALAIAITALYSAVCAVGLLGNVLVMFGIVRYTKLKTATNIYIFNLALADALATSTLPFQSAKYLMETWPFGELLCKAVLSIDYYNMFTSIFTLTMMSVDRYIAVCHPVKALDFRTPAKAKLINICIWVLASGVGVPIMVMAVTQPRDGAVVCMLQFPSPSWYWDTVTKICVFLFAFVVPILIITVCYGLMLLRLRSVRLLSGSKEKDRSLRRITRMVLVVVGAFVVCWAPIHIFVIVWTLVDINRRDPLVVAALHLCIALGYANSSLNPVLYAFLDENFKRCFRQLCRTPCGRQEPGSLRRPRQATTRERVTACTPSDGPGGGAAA
compound,measurement,setting,value
C=Cc1occc1[C@@H]1C[C@]2(C)[C@H]3C(=O)[C@@H](OC(C)=O)C[C@@H](C(=O)OC)[C@]3(C)CC[C@H]2C(=O)O1,Emax,[1],120%
same,Ki,[2],> 1 µM
same,Ki,Mu-type opioid receptor,> 1 µM
CCOC[C@@H]1C[C@]2(C)[C@H]3C(=O)[C@@H](OC(C)=O)C[C@@H](C(=O)OC)[C@]3(C)CC[C@H]2C(=O)O1,Ki,[2],> 1 µM
same,Ki,Mu-type opioid receptor,> 1 µM
CCOC(=O)[C@@H]1C[C@]2(C)[C@H]3C(=O)[C@@H](OC(C)=O)C[C@@H](C(=O)OC)[C@]3(C)CC[C@H]2C(=O)O1,Emax,[1],94%
same,Ki,[2],> 1 µM
same,Ki,Mu-type opioid receptor,> 1 µM
COC(=O)[C@@H]1C[C@H](OC(C)=O)C(=O)[C@H]2[C@@]1(C)CC[C@H]1C(=O)O[C@H](C(=O)c3cccs3)C[C@]21C,Emax,[1],103%
same,Ki,[2],> 1 µM
same,Ki,Mu-type opioid receptor,> 1 µM
COC[C@@H]1C[C@]2(C)[C@H]3C(=O)[C@@H](OC(C)=O)C[C@@H](C(=O)OC)[C@]3(C)CC[C@H]2C(=O)O1,Emax,[1],98%
same,Ki,[2],> 1 µM
same,Ki,Mu-type opioid receptor,> 1 µM
COC(=O)[C@@H]1C[C@H](OC(C)=O)C(=O)[C@H]2[C@@]1(C)CC[C@H]1C(=O)O[C@H]([C@H](O)c3ccco3)C[C@]21C,Emax,[1],111%
same,Ki,[2],> 1 µM
same,Ki,Mu-type opioid receptor,> 1 µM
COC(=O)[C@@H]1C[C@H](OC(C)=O)C(=O)[C@H]2[C@@]1(C)CC[C@H]1C(=O)O[C@H](COC(C)=O)C[C@]21C,Emax,[1],113%
same,Ki,[2],> 1 µM
same,Ki,Mu-type opioid receptor,> 1 µM
COC(=O)[C@@H]1C[C@H](OC(C)=O)C(=O)[C@H]2[C@@]1(C)CC[C@H]1C(=O)O[C@H](C(=O)OC(C)C)C[C@]21C,Emax,[1],94%
same,Ki,[2],> 1 µM
same,Ki,Mu-type opioid receptor,> 1 µM
COC(=O)[C@@H]1C[C@H](OC(C)=O)C(=O)[C@H]2[C@@]1(C)CC[C@H]1C(=O)O[C@H](C(=O)O)C[C@]21C,Emax,[1],99%
same,Ki,[3],0.055 µM
same,EC50,[4],0.167 µM
same,Ki,[2],> 1 µM
same,Ki,Mu-type opioid receptor,> 1 µM
COC(=O)[C@@H]1C[C@H](OC(C)=O)C(=O)[C@H]2[C@@]1(C)CC[C@H]1C(=O)O[C@H](c3ccoc3Br)C[C@]21C,Ki,[2],> 1 µM
same,Ki,Mu-type opioid receptor,> 1 µM
COC(=O)[C@@H]1C[C@H](OC(C)=O)C(=O)[C@H]2[C@@]1(C)CC[C@H]1C(=O)O[C@H](C(=O)c3cnccn3)C[C@]21C,Emax,[1],103%
same,Ki,[2],> 1 µM
same,Ki,Mu-type opioid receptor,> 1 µM
COC(=O)[C@@H]1C[C@]2(C)[C@H]3C(=O)[C@@H](OC(C)=O)C[C@@H](C(=O)OC)[C@]3(C)CC[C@H]2C(=O)O1,Emax,[1],99%
same,Ki,[2],> 1 µM
same,Ki,Mu-type opioid receptor,> 1 µM
